Results reported in ChEMBL document CHEMBL4364301 (Eur J Med Chem, 2019).

Experiments:
[1] = Metabolic stability in liver microsomes (unknown origin) assessed as intrinsic clearance per mg of protein at 3 uM measured upto 45 mins in presence of NADPH by LC-MS/MS analysis; assay type: ADME, Microsome; details: read-out: CLH
Outline: (§1)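 Pooled liver microsomes at 0.5 mg/mL protein in 0.1 M phosphate buffer pH 7.4 were incubated with 3 μM compound (0.25% DMSO) at 37 °C. Reactions were started with 1 mM NADPH and sampled at 0, 5, 15, 30 and 45 min. A minus-NADPH control ran for 45 min. Reactions were quenched in methanol and analysed by LC-MS/MS to give CLint and t1/2.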

DU-145 = test: Antiproliferative activity against human DU145 cells assessed as reduction in cell growth incubated for 96 hrs by propidium iodide based 2D monolayer assay; assay type: functional
Outline: (§2)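 After 24 h recovery, compound in medium or medium alone (control wells) was added at 10 half-log concentrations from 0.0032 to 100 µM, in triplicate, with at most 0.3% DMSO. After 96 h, wells were PBS-washed, stained with 7 µg/ml PI and 0.1% Triton X-100, and fluorescence read at 530/620 nm. IC50 came from a 4-parameter fit, geometric mean.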

[2] = Protein binding in human plasma; assay type: ADME, cell-free; details: read-out: PPB (converted)
[3] = target: Voltage-gated inwardly rectifying potassium channel KCNH2 (Homo sapiens, UniProt Q12809); test: Inhibition of human ERG expressed in CHO cells by whole-cell voltage-clamp analysis; assay type: cell-based
Sequence of Voltage-gated inwardly rectifying potassium channel KCNH2 (Q12809 whole entry): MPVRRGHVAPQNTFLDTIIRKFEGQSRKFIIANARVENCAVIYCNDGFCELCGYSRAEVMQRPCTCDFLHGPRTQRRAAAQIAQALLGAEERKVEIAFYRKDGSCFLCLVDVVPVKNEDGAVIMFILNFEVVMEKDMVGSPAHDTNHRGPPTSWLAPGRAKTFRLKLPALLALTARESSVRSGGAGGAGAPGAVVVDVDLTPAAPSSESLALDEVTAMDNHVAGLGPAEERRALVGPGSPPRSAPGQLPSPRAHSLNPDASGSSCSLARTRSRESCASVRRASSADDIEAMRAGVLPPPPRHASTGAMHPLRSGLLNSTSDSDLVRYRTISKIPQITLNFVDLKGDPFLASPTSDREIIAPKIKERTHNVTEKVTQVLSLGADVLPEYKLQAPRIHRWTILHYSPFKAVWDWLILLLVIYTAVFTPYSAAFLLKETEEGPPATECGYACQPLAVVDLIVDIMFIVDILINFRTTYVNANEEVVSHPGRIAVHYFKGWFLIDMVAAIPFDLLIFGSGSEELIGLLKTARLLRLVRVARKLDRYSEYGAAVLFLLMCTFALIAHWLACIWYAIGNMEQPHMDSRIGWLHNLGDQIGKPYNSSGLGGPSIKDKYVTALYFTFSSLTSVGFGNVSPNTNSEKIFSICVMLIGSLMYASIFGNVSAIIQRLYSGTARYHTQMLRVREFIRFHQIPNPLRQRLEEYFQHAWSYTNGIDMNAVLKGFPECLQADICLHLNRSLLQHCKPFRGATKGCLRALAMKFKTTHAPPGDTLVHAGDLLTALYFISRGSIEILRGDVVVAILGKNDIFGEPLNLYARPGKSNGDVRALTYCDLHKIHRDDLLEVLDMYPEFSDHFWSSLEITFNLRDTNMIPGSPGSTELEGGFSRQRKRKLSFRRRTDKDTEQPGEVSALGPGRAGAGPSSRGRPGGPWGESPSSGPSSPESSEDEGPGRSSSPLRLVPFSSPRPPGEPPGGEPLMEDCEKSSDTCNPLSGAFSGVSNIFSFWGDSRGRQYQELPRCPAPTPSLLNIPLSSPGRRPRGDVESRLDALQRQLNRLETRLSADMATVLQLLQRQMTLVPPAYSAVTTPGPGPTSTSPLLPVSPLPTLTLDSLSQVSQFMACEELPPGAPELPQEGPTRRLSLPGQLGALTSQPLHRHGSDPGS
Outline: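 CHO cells expressing hERG were held in Dulbecco's PBS with Ca/Mg, pH 7–7.2, at room temperature. Tail currents were recorded by automated whole-cell voltage clamp after 300 s exposure. […] Quinidine served as positive control and 0.25% DMSO buffer as negative control.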

VCaP = test: Antiproliferative activity against human VCaP cells assessed as reduction in cell growth incubated for 96 hrs by propidium iodide based 2D monolayer assay; assay type: functional
Outline: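 VCaP cells in RPMI 1640 with 10% FCS at 37 °C, 5% CO2, seeded 4,000–20,000 cells/well and left 24 h before dosing. Compounds from DMSO stocks were diluted in half-log steps in medium, 10 concentrations 0.0032–100 μM, triplicate wells, max 0.3% DMSO. After 96 h, cells were washed, stained with 7 μg/ml propidium iodide plus 0.1% Triton X-100 for 1–2 h at room temperature, and fluorescence read at ex 530/em 620 nm.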

CWR22R = test: Antiproliferative activity against human 22Rv1 cells assessed as reduction in cell growth incubated for 96 hrs by propidium iodide based 2D monolayer assay; assay type: functional; outline: as §2
LNCaP = test: Antiproliferative activity against human LNCAP cells assessed as reduction in cell growth incubated for 96 hrs by propidium iodide based 2D monolayer assay; assay type: functional; outline: as §2
[4] = Metabolic stability in liver microsomes (unknown origin) assessed as half life at 3 uM measured upto 45 mins in presence of NADPH by LC-MS/MS analysis; assay type: ADME, Microsome; outline: as §1

## C[C@](O)(CS(=O)(=O)c1ccc(F)cc1)C(=O)Nc1ccc(C#N)c(C(F)(F)F)c1 [(R)-BICALUTAMIDE]
[1]
  microsomal CLint at 3 µM: 6.48 µL/min/mg
DU-145
  Activity: Dose-dependent effect
DU-145; DU-145, 96 h
  IC50: 45.4 µM
[2]
  fraction unbound: 0.02
[3]
  IC50: > 25 µM
VCaP
  Activity: Dose-dependent effect
  IC50: 51.6 µM
CWR22R
  Activity: Dose-dependent effect
LNCaP
  Activity: Dose-dependent effect
[4]
  half-life at 3 µM: 3.57 h
